For two compounds, Ratio and MIC results are on record in ChEMBL document CHEMBL4334464, “From Phenylthiazoles to Phenylpyrazoles: Broadening the Antibacterial Spectrum toward Carbapenem-Resistant Bacteria” (J Med Chem, 2019).

Holding throughout (assay type): functional
Assay [1] deals with Staphylococcus aureus. The assay is described as follows: Antibacterial activity against methicillin-resistant Staphylococcus aureus NRS123-USA400 clinical isolates assessed as ratio of MIC after and before 13 serial passages by broth microdilution assay. The method in brief: (§1)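 MRSA USA400 was serially passaged over a 14-day period in the presence of each compound or control antibiotic. MIC was determined by broth microdilution after each passage. A four-fold rise in MIC was taken as a sign of resistance.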

The subject of assay [2] is Staphylococcus aureus. Briefly: Antibacterial activity against methicillin-resistant Staphylococcus aureus NRS123-USA400 clinical isolates assessed as ratio of MIC after and before 1 serial passages by broth microdilution assay. An outline of the steps:
as §1
(In general: In broth dilution the organism is exposed to a series of concentrations in liquid medium.)

In assay [3] the test system is Klebsiella pneumoniae. The assay is described as follows: Antibacterial activity against Klebsiella pneumoniae BAA-1144 clinical isolates after 18 to 20 hrs in aerobic condition by CLSI-based broth microdilution assay.
Assay [4] has as its system Klebsiella pneumoniae. The assay is described as follows: Antibacterial activity against Klebsiella pneumoniae BAA-1706 clinical isolates after 18 to 20 hrs in aerobic condition by CLSI-based broth microdilution assay.
In assay [5] the test system is Acinetobacter baumannii. Briefly: Antibacterial activity against Acinetobacter baumannii ATCC 19606 clinical isolates after 18 to 20 hrs in aerobic condition by CLSI-based broth microdilution assay. To be noted: ATCC 19606 = CIP 70.34 = JCM 6841.
In assay [6] the test system is Salmonella enteritidis. Briefly: Antibacterial activity against Salmonella enteritidis ATCC 13076 clinical isolates after 18 to 20 hrs in aerobic condition by CLSI-based broth microdilution assay. To be noted: Salmonella enterica subsp. enterica serovar Enteritidis.
The subject of another assay is Pseudomonas aeruginosa. The assay is described as follows: Antibacterial activity against Pseudomonas aeruginosa ATCC 15442 clinical isolates after 18 to 20 hrs in aerobic condition by CLSI-based broth microdilution assay.
In assay [7] the test system is Escherichia coli. Briefly: Antibacterial activity against Escherichia coli ATCC 35150 clinical isolates after 18 to 20 hrs in aerobic condition by CLSI-based broth microdilution assay.
The test system of assay [8] is Acinetobacter baumannii. The assay is described as follows: Antibacterial activity against Acinetobacter baumannii NR 17785 clinical isolates after 18 to 20 hrs in aerobic condition by CLSI-based broth microdilution assay.
The test system of the next assay is Salmonella typhimurium. Briefly: Antibacterial activity against Salmonella typhimurium ATCC 700720 after 18 to 20 hrs in aerobic condition by CLSI-based broth microdilution assay. The note with it: Salmonella enterica subsp. enterica serovar Typhimurium.
A further assay has as its system Salmonella enterica. Briefly: Antibacterial activity against Salmonella enterica NR-170 clinical isolates after 18 to 20 hrs in aerobic condition by CLSI-based broth microdilution assay.
The subject of assay [9] is Enterobacter cloacae subsp. cloacae. The assay is described as follows: Antibacterial activity against Enterobacter cloacae subsp. cloacae ATCC BAA-1143 clinical isolates after 18 to 20 hrs in aerobic condition by CLSI-based broth microdilution assay.
Assay [10] concerns Escherichia coli. Briefly: Antibacterial activity against Escherichia coli ATCC 25922 clinical isolates after 18 to 20 hrs in aerobic condition by CLSI-based broth microdilution assay.
The test system of assay [11] is Salmonella enteritidis. The assay is described as follows: Antibacterial activity against Salmonella enteritidis ATCC 14028 clinical isolates after 18 to 20 hrs in aerobic condition by CLSI-based broth microdilution assay. The note with it: Salmonella enterica subsp. enterica serovar Enteritidis.
Assay [12] relates to Acinetobacter baumannii. The assay is described as follows: Antibacterial activity against Acinetobacter baumannii ATCC BAA 1141 clinical isolates after 18 to 20 hrs in aerobic condition by CLSI-based broth microdilution assay.
In assay [13] the test system is Acinetobacter baumannii. Briefly: Antibacterial activity against Acinetobacter baumannii NR 17786 clinical isolates after 18 to 20 hrs in aerobic condition by CLSI-based broth microdilution assay.
The next assay has as its system Shigella flexneri. The assay is described as follows: Antibacterial activity against Shigella flexneri ATCC 9199 clinical isolates after 18 to 20 hrs in aerobic condition by CLSI-based broth microdilution assay.

Some results are limits rather than exact numbers.

The term MIC denotes the least concentration at which growth counts as inhibited.

Take `CO[C@H]1/C=C/O[C@@]2(C)Oc3c(C)c(O)c4c(O)c(c(/C=N/N5CCN(C)CC5)c(O)c4c3C2=O)NC(=O)/C(C)=C\C=C\[C@H](C)[C@H](O)[C@@H](C)[C@@H](O)[C@@H](C)[C@H](OC(C)=O)[C@@H]1C` [RIFAMPIN]: the figures for the Ratio in the assay on Staphylococcus aureus [1] and in the assay with Staphylococcus aureus [2] were more than 500000 and 7, respectively.
For GENTAMICIN, the MIC against Klebsiella pneumoniae [3] was found to be 16 µg/mL; in the assay on Klebsiella pneumoniae [4], 8 µg/mL; in the assay with Acinetobacter baumannii [5], 16 µg/mL; against Salmonella enteritidis [6] it was 1 µg/mL; with Pseudomonas aeruginosa, 2 µg/mL; against Escherichia coli [7] it was 1 µg/mL. Further, the MIC against Acinetobacter baumannii [8] is more than 64 µg/mL; against Salmonella typhimurium, 1 µg/mL; against Salmonella enterica, 1 µg/mL; in [9], 1 µg/mL; against Escherichia coli [10] it was 1 µg/mL; against Salmonella enteritidis [11], 1 µg/mL. The values for the MIC with Acinetobacter baumannii [12], in the assay on Acinetobacter baumannii [13] and in the assay on Shigella flexneri were 4 µg/mL, 64 µg/mL and 1 µg/mL, respectively.
